From ChEMBL document CHEMBL4732138, “Evaluation of the Structure-Activity Relationship of Microtubule-Targeting 1,2,4-Triazolo[1,5-a]pyrimidines Identifies New Candidates for Neurodegenerative Tauopathies” (J Med Chem, 2021)
Activity calls are given as the source filed them. No cut-off for these calls is given here.

Key:
[1] = target: T1, Tubulin (Homo sapiens) (UniProt P68371+Q9H4B7+P0DPH7+P68366+Q13509+Q71U36+P04350+Q3ZCM7+P07437+P68363+Q9BQE3+Q6PEY2+Q13885+Q9BVA1+Q9BUF5); assay: Stabilization of microtubules in human QBI293 cells assessed as fold change in acetylated tubulin levels at 1 uM after 4 hrs by ELISA relative to DMSO; assay type: cell-based
How it was run: (§1)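 QBI293 cells were grown in DMEM with 10% FBS, 2 mM L-glutamine and penicillin/streptomycin, then plated at 6 × 10^5 cells/well and left overnight. Medium was replaced with fresh medium holding vehicle (DMSO) or compound, and cells were incubated 4 h. Whole-cell extract supernatants were protein-normalized by BCA assay. AcTub and α-tubulin were quantified by ELISA against standard curves. Values are fold-change over DMSO, analysed by one-way ANOVA.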

[2] = Ratio of drug concentration in brain to plasma in CD-1 mouse at 5 mg/kg, ip administered as single cassette dosing and measured after 1 hr; assay type: ADME, organism-based; conditions: read-out: BPR
How it was run: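 Groups of three female CD-1 mice (2–3 months old) received one i.p. dose of 5 mg/kg in DMSO and were euthanized 1 h later. Brain hemispheres were sonicated in 10 mM ammonium acetate, pH 5.7 (50% w/v). Plasma came from blood collected in 0.5 M EDTA, spun 10 min at 4,500 × g, 4 °C. B/P is the ratio of brain to plasma compound concentration.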

[3] = n-octanol-water distribution coefficient, log D of the compound at pH 7.4 by shake flask method; assay type: physicochemical; conditions: n-octanol/water, read-out: logD
How it was run: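 Distribution coefficient between n-octanol and water at pH 7.4, measured by shake-flask method.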

[4] = target: T1, Tubulin (Homo sapiens); assay: Stabilization of microtubules in human QBI293 cells assessed as fold change in alpha tubulin levels at 1 uM after 4 hrs by ELISA relative to DMSO; assay type: cell-based; how it was run: as §1
[5] = target: T1, Tubulin (Homo sapiens); assay: Stabilization of microtubules in human QBI293 cells assessed as fold change in alpha tubulin levels at 10 uM after 4 hrs by ELISA relative to DMSO; assay type: cell-based; how it was run: as §1
[6] = target: T1, Tubulin (Homo sapiens); assay: Stabilization of microtubules in human QBI293 cells assessed as fold change in acetylated tubulin levels at 10 uM after 4 hrs by ELISA relative to DMSO; assay type: cell-based; how it was run: as §1
[7] = target: T1, Tubulin (Homo sapiens); assay: Stabilization of microtubules in human QBI293 cells assessed as fold change in acetylated tubulin levels at 10 uM after 4 hrs by ELISA relative to cevipabulin; assay type: cell-based
[8] = target: T1, Tubulin (Homo sapiens); assay: Stabilization of microtubules in human QBI293 cells assessed as increase in acetylated tubulin levels after 4 hrs by ELISA; assay type: cell-based
How it was run: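 QBI293 cells are grown in DMEM with 10% FBS, 2 mM L-glutamine and penicillin/streptomycin, plated at 6 × 10^5 cells/well and incubated overnight. […] Acetyl- and total α-tubulin in whole-cell extract supernatants are measured by ELISA against standard curves, with protein by BCA. Values are fold-change over DMSO; AcTub is also given relative to 100 nM cevipabulin positive control. Significance is by one-way ANOVA.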

[9] = target: T1, Tubulin (Homo sapiens); assay: Stabilization of microtubules in human QBI293 cells assessed as fold change in acetylated tubulin levels at 1 uM after 4 hrs by ELISA relative to cevipabulin; assay type: cell-based
[10] = Half life in CD-1 mouse plasma at 5 mg/kg, ip administered as single cassette dosing and measured upto 16 hrs; assay type: ADME, organism-based
How it was run: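 CD-1 mice, female, 2–3 months old, three per group, given a single i.p. dose of 5 mg/kg dissolved in DMSO. Brain and plasma sampled over 16 h. Plasma is from blood collected in 0.5 M EDTA and spun 10 min at 4,500 × g, 4 °C. Brain hemispheres are sonicated in 10 mM ammonium acetate pH 5.7 (50% w/v). Compound levels are measured in plasma and brain homogenates.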

[11] = test system: Primary cortical neuron; assay: Stabilization of microtubules in Spargue-Dawley rat primary cortical neurons assessed as prevention of microtubule collapse by causing increase in acetyl tubulin levels at 1 uM incubated for 8 hrs in presence of phosphatase inhibitor OA by fluorescence microscopy analysis; assay type: tissue-based
How it was run: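 Rat cortical neurons are grown 10 days on coverslips. They are treated 8 h with or without 15 nM okadaic acid, with or without test compound at 1 µM. Axonal acetyl-tubulin is then assessed by immunostaining.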

[12] = Ratio of drug concentration in brain to plasma in CD-1 mouse at 2.5 mg/kg, ip administered as single cassette dosing and measured after 1 hr; assay type: ADME, organism-based; conditions: read-out: BPR
How it was run: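 Groups of three female CD-1 mice, 2–3 months old, cassette-dosed i.p. with 2–3 compounds at the same time, each at 2.5 mg/kg in DMSO. Euthanised 1 h after dosing. Brain hemispheres homogenised in 10 mM ammonium acetate pH 5.7 (50% w/v). Plasma from blood collected in EDTA and centrifuged 4,500 × g, 10 min, 4 °C. Compound levels measured in both; brain/plasma ratio reported.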

[13] = test system: Primary cortical neuron; assay: Stabilization of microtubules in CD-1 mouse primary cortical neurons assessed as prevention of microtubule collapse by causing increase in acetyl tubulin levels at 10 uM incubated for 8 hrs in presence of phosphatase inhibitor OA by ELISA; assay type: tissue-based
How it was run: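 Mouse cortical neurons are plated at 6 × 10^5 cells/well and grown 10 days. […] Acetyl-tubulin in homogenates is measured by ELISA.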

Row | Structure (SMILES) | fold change (FC) [1] | Kp at 1 h [2] | logD [3] | fold change (FC) [4] | fold change (FC) [5] | fold change (FC) [6] | fold change (FC) [7] | Activity [8] | fold change (FC) [9] | half-life [10] [h] | Activity [11] | Kp at 1 h [12] | Activity [13]
1 | Fc1cc(F)c(-c2c(Cl)nc3ncnn3c2N2CCCCCC2)c(F)c1 | 4.16 | 1.4 | 3.38 | 0.99 | 0.99 | 6.87 | 0.74 | Dose-dependent effect | 0.45 | – | – | – | –
2 | CC(C)[C@@H](C)Nc1c(-c2c(F)cc(F)cc2F)c(Cl)nc2ncnn12 | – | 2.7 | 3.51 | – | – | – | – | Dose-dependent effect | – | 1.1 | Active | – | –
3 | C[C@@H](Nc1c(-c2c(F)cc(C#N)cc2F)c(Cl)nc2ncnn12)C(C)(C)C | – | – | 2.35 | – | – | – | – | – | – | 1.8 | Active | 0.7 | Active
